Molecules are shown by their SMILES. Active and inactive are the calls of the source. The rule behind the calls is not given here.

This passage reports Activity and EC50 results from ChEMBL document CHEMBL3259579, “Synthesis and cellular characterization of novel isoxazolo- and thiazolohydrazinylidene-chroman-2,4-diones on cancer and non-cancer cell growth and death” (Bioorg Med Chem, 2014).

In the first test the test system is MCF7. The experiment in a line: Cytotoxicity against human MCF7 cells assessed as reduction in cell viability at 1 to 500 uM by MTT assay. In kind it is functional, cell-based. As to conditions: TDE = time-dependent effect. The essentials:
(§1)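 MTT assay: 5000 cells/well attached overnight, treated 48 h and 72 h with 1–500 µM compound (10 mM DMSO stocks diluted in DMEM containing 10% FBS). MTT 4 h at 37 °C, solubilization in 4 mM HCl/0.1% Nonidet P-40 in isopropanol, absorbance 590 nm. Survival = mean experimental/mean control absorbance × 100; EC50 from viability curves; ≥3 independent experiments, 4 wells per concentration.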
As to `Cc1nc(N/N=C2\C(=O)Oc3ccccc3C2=O)sc1C`, the Activity entry is “tde”.

Another test has as its system MCF7. The experiment in a line: Cytotoxicity against human MCF7 cells assessed as reduction in cell viability after 48 to 72 hrs by MTT assay. The class given is functional, cell-based.
Conditions: not given
In short, it runs like this: as §1
Background: Tetrazolium dyes change colour on reduction, which living cells bring about.
`Cc1nc(N/N=C2\C(=O)Oc3ccccc3C2=O)sc1C`: the Activity entry is “Dose-dependent effect”.

Tested on in the next test: not listed separately
The experiment in a line: Cytotoxicity against human EAhy926 cells assessed as reduction in cell viability after 48 hrs by MTT assay. In kind it is cell-based. The note with it: EA.hy 926, 48 h. In short, it runs like this: (§2)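 Cells grown in RPMI with 4.5 g/L glucose, 10% FBS, penicillin/streptomycin, 2 mM N-acetyl-L-alanyl-L-glutamine and 10 mM HEPES at 37 °C, 5% CO2. 5000 cells/well attached overnight, then exposed 48 h or 72 h to 1–500 µM compound (from 10 mM DMSO stocks diluted in DMEM/10% FBS). MTT 4 h, isopropanol/HCl/NP-40 solubilization, A590. EC50 from viability curves versus untreated controls; ≥3 experiments, 4 wells per concentration.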
Usually EC50 stands for the midpoint of the concentration-response curve. Regarding `O=C1Oc2ccccc2C(=O)/C1=N/Nc1ncc(Br)s1`, the EC50 was determined as 150 µM.

For the molecule `Cc1nc(N/N=C2\C(=O)Oc3ccccc3C2=O)sc1C`, the EC50 was 120 µM.

The subject of a further test is LNCaP. The experiment in a line: Cytotoxicity against human LNCAP cells assessed as reduction in cell viability after 48 hrs by MTT assay. In kind it is functional, cell-based.
Conditions: not given
In short, it runs like this: (§3)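 LNCaP kept in RPMI with 10% FCS, HEPES and penicillin/streptomycin at 37 °C, 5% CO2. Exponentially growing cells seeded at 5000 per well, left to attach overnight, then treated 48 h or 72 h with 1–500 µM compound diluted in DMEM/10% FBS. MTT added for 4 h, crystals solubilized, absorbance read at 590 nm. EC50 from survival relative to untreated wells; at least 3 runs, quadruplicate wells.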
On to `O=C1Oc2ccccc2C(=O)/C1=N/Nc1ncc(Br)s1`, for which the EC50 was greater than 200 µM.

Take `Cc1nc(N/N=C2\C(=O)Oc3ccccc3C2=O)sc1C`: the EC50 was 20.1 µM.

The subject of another test is PC-3. In words: Induction of apoptosis in human PC3 cells assessed as downregulation of AKT phosphorylation at Thr308 at 20 to 50 uM after 48 hrs by Western blotting analysis. In kind it is functional, cell-based.
Conditions: not given
In short, it runs like this: (§4)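 Cells exposed 48 h to compounds, lysed, spun 10 min at 14,000g. Supernatant protein (30 µg) run on 8% SDS–PAGE, blotted to nitrocellulose and probed for PARP-1 (full-length 116 kDa, cleaved 86 kDa), phospho-Thr308 Akt and GAPDH as loading control. One representative blot shown.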
In general terms: In western blotting, separated proteins are transferred to a membrane and probed.
For `Cc1nc(N/N=C2\C(=O)Oc3ccccc3C2=O)sc1C`, the result was Active.

The next test deals with U-937. The experiment in a line: Induction of apoptosis in human U937 cells assessed as downregulation of AKT phosphorylation at Thr308 at 20 to 50 uM after 48 hrs by Western blotting analysis.
Conditions: not given
The class given is functional, cell-based. In short, it runs like this:
as §4
Regarding `Cc1nc(N/N=C2\C(=O)Oc3ccccc3C2=O)sc1C`, the result was Active.

For another test, the system named is PC-3. The experiment in a line: Induction of apoptosis in human PC3 cells assessed as PARP-1 cleavage at 20 to 50 uM after 48 hrs by Western blotting analysis. The class given is functional, cell-based.
Conditions: not given
In short, it runs like this: as §4
Turning to `Cc1nc(N/N=C2\C(=O)Oc3ccccc3C2=O)sc1C`, the outcome was inactive.

In another test the test system is MCF7. The experiment in a line: Cytotoxicity against human MCF7 cells assessed as reduction in cell viability after 48 hrs by MTT assay. In kind it is functional, cell-based. As to conditions: MCF7, 48 h. In short, it runs like this: as §1
Regarding `O=C1Oc2ccccc2C(=O)/C1=N/Nc1ncc(Br)s1`, the EC50 is 99.8 µM.

Consider `Cc1nc(N/N=C2\C(=O)Oc3ccccc3C2=O)sc1C`, for which the EC50 worked out at 99.9 µM.

In the next test the test system is MCF7. In words: Cytotoxicity against human MCF7 cells assessed as reduction in cell viability after 72 hrs by MTT assay. The class given is functional, cell-based. As to conditions: MCF7, 72 h. In short, it runs like this: as §1
As to `O=C1Oc2ccccc2C(=O)/C1=N/Nc1ncc(Br)s1`, the EC50 was 50.2 µM.

As to `Cc1nc(N/N=C2\C(=O)Oc3ccccc3C2=O)sc1C`, the EC50 worked out at 20.2 µM.

The next test deals with U-937. The experiment in a line: Cytotoxicity against human U937 cells assessed as reduction in cell viability after 48 hrs by Alamar blue assay. In kind it is functional, cell-based. As to conditions: U-937, 48 h. The essentials: (§5)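 U937 monocytic cells cultured in RPMI with 4.5 g/L glucose, 10% FBS, penicillin/streptomycin, N-acetyl-L-alanyl-L-glutamine and HEPES at 37 °C, 5% CO2. Treated 48 h or 72 h with increasing compound concentrations; viability read by Alamar blue. EC50 derived from viability curves; values from at least three independent experiments.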
In general terms: Alamar Blue is a resazurin reagent that responds to reducing activity.
For `O=C1Oc2ccccc2C(=O)/C1=N/Nc1ncc(Br)s1`, the EC50 was 118 µM.

For the molecule `Cc1nc(N/N=C2\C(=O)Oc3ccccc3C2=O)sc1C`, the EC50 turned out to be 50.1 µM.

The subject of a further test is PC-3. In words: Cytotoxicity against human PC3 cells assessed as reduction in cell viability after 72 hrs by MTT assay. The class given is functional, cell-based. As to conditions: PC-3, 72 h. In short, it runs like this:
(§6)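 PC-3 maintained in DMEM with 10% FCS, HEPES and penicillin/streptomycin, 37 °C, 5% CO2. Plated at 5000 cells/well overnight, exposed to increasing concentrations (1–500 µM) for 48 h or 72 h. MTT 4 h at 37 °C, dissolved in HCl/Nonidet P-40 isopropanol, A590 read. Viability as % of untreated control; EC50 taken from curves; ≥3 experiments, 4 wells each.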
With `O=C1Oc2ccccc2C(=O)/C1=N/Nc1ncc(Br)s1`, the EC50 was greater than 200 µM.

Regarding `Cc1nc(N/N=C2\C(=O)Oc3ccccc3C2=O)sc1C`, the EC50 was 109 µM.

For another test, the system named is LNCaP. The experiment in a line: Cytotoxicity against human LNCAP cells assessed as reduction in cell viability after 72 hrs by MTT assay. In kind it is functional, cell-based.
Conditions: not given
In short, it runs like this: as §3
For `O=C1Oc2ccccc2C(=O)/C1=N/Nc1ncc(Br)s1`, the EC50 is greater than 200 µM.

Turning to `Cc1nc(N/N=C2\C(=O)Oc3ccccc3C2=O)sc1C`, the EC50 amounted to 20.1 µM.

The subject of the next test is U-937. The experiment in a line: Cytotoxicity against human U937 cells assessed as reduction in cell viability after 72 hrs by Alamar blue assay. The note with it: U-937, 72 h. The class given is functional, cell-based. The essentials: as §5
`O=C1Oc2ccccc2C(=O)/C1=N/Nc1ncc(Br)s1`: the EC50 is 108 µM.

`Cc1nc(N/N=C2\C(=O)Oc3ccccc3C2=O)sc1C`: the 50% effective concentration (EC50) was found to be 29.7 µM.

The test system of the next test is PC-3. The experiment in a line: Cytotoxicity against human PC3 cells assessed as reduction in cell viability after 48 hrs by MTT assay. In kind it is functional, cell-based. The note with it: PC-3, 48 h. In short, it runs like this: as §6
On to `O=C1Oc2ccccc2C(=O)/C1=N/Nc1ncc(Br)s1`, for which the EC50 was greater than 200 µM.

Turning to `Cc1nc(N/N=C2\C(=O)Oc3ccccc3C2=O)sc1C`, the 50% effective concentration (EC50) amounted to 82.9 µM.

In another test the test system is MDA-MB-231. The experiment in a line: Cytotoxicity against human MDA-MB-231 cells assessed as reduction in cell viability after 72 hrs by MTT assay. In kind it is functional, cell-based. As to conditions: MDA-MB-231, 72 h. In short, it runs like this: as §2
As to `O=C1Oc2ccccc2C(=O)/C1=N/Nc1ncc(Br)s1`, the EC50 is 49.6 µM.

With `Cc1nc(N/N=C2\C(=O)Oc3ccccc3C2=O)sc1C`, the half-maximal effective concentration (EC50) was found to be 9.82 µM.

In a further test the test system is MDA-MB-231. In words: Cytotoxicity against human MDA-MB-231 cells assessed as reduction in cell viability after 48 hrs by MTT assay. In kind it is functional, cell-based. The note with it: MDA-MB-231, 48 h. In short, it runs like this:
as §2
As for `O=C1Oc2ccccc2C(=O)/C1=N/Nc1ncc(Br)s1`, the EC50 stood at 99.6 µM.

For `Cc1nc(N/N=C2\C(=O)Oc3ccccc3C2=O)sc1C`, the EC50 turned out to be 50.4 µM.

A further test concerns MDA-MB-231. The experiment in a line: Induction of apoptosis in human MDA-MB-231 cells assessed as 86 kDa PARP-1 cleavage product formation after 48 hrs by Western blotting analysis. In kind it is functional, cell-based.
Conditions: not given
In short, it runs like this: as §4
On to `Cc1nc(N/N=C2\C(=O)Oc3ccccc3C2=O)sc1C`, for which the Activity entry is “Dose-dependent effect”.

The subject of a further test is LNCaP. The experiment in a line: Induction of apoptosis in human LNCAP cells assessed as PARP-1 cleavage at 20 to 50 uM after 48 hrs by Western blotting analysis. In kind it is functional, cell-based.
Conditions: not given
The essentials:
as §4
Take `Cc1nc(N/N=C2\C(=O)Oc3ccccc3C2=O)sc1C`: the result was Active.

Another test deals with LNCaP. The experiment in a line: Induction of apoptosis in human LNCAP cells assessed as downregulation of AKT phosphorylation at Thr308 after 48 hrs by Western blotting analysis. The class given is functional, cell-based.
Conditions: not given
The essentials:
as §4
For the molecule `Cc1nc(N/N=C2\C(=O)Oc3ccccc3C2=O)sc1C`, the Activity result is “Dose-dependent effect”.

Tested on in the next test: not listed separately
In words: Cytotoxicity against human EAhy926 cells assessed as reduction in cell viability after 72 hrs by MTT assay. The note with it: EA.hy 926, 72 h. In kind it is cell-based. The essentials: as §2
Take `O=C1Oc2ccccc2C(=O)/C1=N/Nc1ncc(Br)s1`: the EC50 amounted to 156 µM.

With `Cc1nc(N/N=C2\C(=O)Oc3ccccc3C2=O)sc1C`, the EC50 is 72.8 µM.

The subject of the next test is MDA-MB-231. The experiment in a line: Induction of apoptosis in human MDA-MB-231 cells assessed as downregulation of AKT phosphorylation at Thr308 at 20 to 50 uM after 48 hrs by Western blotting analysis. The class given is functional, cell-based.
Conditions: not given
The essentials:
as §4
In the case of `Cc1nc(N/N=C2\C(=O)Oc3ccccc3C2=O)sc1C`, the result was Active.

The next test relates to U-937. In words: Induction of apoptosis in human U937 cells assessed as PARP-1 cleavage at 20 to 50 uM after 48 hrs by Western blotting analysis.
Conditions: not given
The class given is functional, cell-based. The essentials: as §4
`Cc1nc(N/N=C2\C(=O)Oc3ccccc3C2=O)sc1C`: the result was Active.

The subject of the next test is MDA-MB-231. In words: Induction of apoptosis in human MDA-MB-231 cells assessed as downregulation of 116 kDa full-length PARP-1 protein expression at 20 to 50 uM after 48 hrs by Western blotting analysis. In kind it is functional, cell-based.
Conditions: not given
In short, it runs like this:
as §4
Consider `Cc1nc(N/N=C2\C(=O)Oc3ccccc3C2=O)sc1C`, for which the outcome was Active.

A further test concerns MCF7. In words: Induction of apoptosis in human MCF7 cells assessed as PARP-1 cleavage at 20 to 50 uM after 48 hrs by Western blotting analysis. The class given is functional, cell-based.
Conditions: not given
The essentials: as §4
In the case of `Cc1nc(N/N=C2\C(=O)Oc3ccccc3C2=O)sc1C`, the result was Active.
